# Experimental data taken from ChEMBL document CHEMBL1135442, “6-Chloropyridazin-3-yl derivatives active as nicotinic agents: synthesis, binding, and modeling studies” (J Med Chem, 2002).
# Test: Inhibition of [3H]cytisine binding to rat cerebral cortical membrane neuronal Nicotinic acetylcholine receptor
# Outline: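 Rat cerebral cortical membranes, thawed, washed, resuspended in Tris-HCl 50 mM buffer with NaCl 120, KCl 5, MgCl2 1, CaCl2 2.5 mM (pH 7.4 at 4 °C), centrifuged 45000g 20 min. 150-200 µg protein incubated with 0.7 nM [3H]-(-)-cytisine and varied test concentrations, 75 min at 4 °C, triplicate. Nonspecific binding defined with 10 µM (-)-nicotine. Ki values reported.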
row,SMILES,Ki [nM]
1,Clc1ccc(N2CCCNCC2)nn1,1.5
2,C[N+]1(C)CCCN(c2ccc(Cl)nn2)CC1,120
3,CN1CCN(c2ccc(Cl)nn2)CC1,14
4,CN1CCCN(c2ccc(Cl)nn2)CC1,220
5,Clc1ccc(N2CCNCC2)nn1,32
6,Clc1ccc(N2CC3CCC(C2)N3)nn1,4.1
7,C[N+]1(C)C2CCC1CN(c1ccc(Cl)nn1)C2,2.3
8,CN1C2CCC1CN(c1ccc(Cl)nn1)C2,39
